ChEMBL document CHEMBL1156152, “Targeted delivery of paclitaxel to tumor cells: synthesis and in vitro evaluation” (J Med Chem, 2010)
Active and inactive are the calls of the source. The rule behind the calls is not given here.

Assays:
[1] = (§1) Cytotoxicity against paclitaxel-sensitive human KB3-1 cells assessed as decrease in cell viability after 72 hrs by neutral red dye assay; type: functional, cell-based; details: KB 3-1, 72 h
Outline: (§2)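 KB-3-1 head and neck cancer cells kept in D-MEM/F12 with 10% FBS, penicillin/streptomycin, 2 mM L-glutamine, 37 °C, 5% CO2. Seeded 20,000 cells/well, adhered 24 h, then given varying concentrations in triplicate for 72 h. Viable cells took up neutral red (50 μg/ml, 30 min); dye dissolved in 0.5 N HCl with 35% ethanol, absorbance 570 nm.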

KB 3-1 = test: as §1; type: functional, cell-based; outline: as §2
HUVEC [2] = test: Cytotoxicity against TPA-treated HUVEC assessed as decrease in cell viability after 72 hrs by neutral red dye assay; type: cell-based; details: human
Outline: (§3)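 HUVECs cultured overnight with or without TPA (100 nM phorbol ester) to induce tissue factor, then plated 20,000 cells/well, adhered 24 h, and exposed to graded drug concentrations for 72 h in triplicate. Viability read by neutral red uptake (50 μg/ml, 30 min, 37 °C), PBS washes, dye extracted in 0.5 N HCl/35% ethanol, absorbance at 570 nm.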

KB-V1 = test: Cytotoxicity against paclitaxel-resistant human KBV1 cells assessed as decrease in cell viability after 72 hrs by neutral red dye assay; type: functional, cell-based
Outline: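 KB-V1 cells grown in D-MEM/F12 with 10% FBS, penicillin/streptomycin, 2 mM L-glutamine and vinblastine (1 μg/ml), 37 °C, 5% CO2. Plated at 20,000 cells/well, adhered 24 h, treated with graded concentrations in triplicate for 72 h; neutral red (50 μg/ml, 30 min) uptake, dye extracted in acidic ethanol, read at 570 nm.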

HUVEC [3] = test: Cytotoxicity against HUVEC assessed as decrease in cell viability after 72 hrs by neutral red dye assay; type: cell-based; details: human; outline: as §3

Structure (SMILES) | IC50 [1] | Activity (KB 3-1) | Activity (HUVEC [2]) | Activity (KB-V1) | Activity (HUVEC [3])
CC(=O)O[C@H]1C(=O)[C@@]2(C)[C@H]([C@H](OC(=O)c3ccccc3)[C@]3(O)C[C@H](OC(=O)[C@H](OC(=O)CCC(=O)N[C@@H](Cc4ccccc4)C(=O)N[C@@H](Cc4ccccc4)C(=O)N[C@@H](CCCNC(=N)N)C(=O)CCl)[C@@H](NC(=O)c4ccccc4)c4ccccc4)C(C)=C1C3(C)C)[C@]1(OC(C)=O)CO[C@@H]1C[C@@H]2O | 12 nM | Dose-dependent effect | Not Active | inactive | –
CC(=O)O[C@H]1C(=O)[C@@]2(C)[C@H]([C@H](OC(=O)c3ccccc3)[C@]3(O)C[C@H](OC(=O)[C@H](O)[C@@H](NC(=O)c4ccccc4)c4ccccc4)C(C)=C1C3(C)C)[C@]1(OC(C)=O)CO[C@@H]1C[C@@H]2O [PACLITAXEL] | 1.2 nM | – | Active | inactive | Active
CC(=O)O[C@H]1C(=O)[C@]2(C)[C@@H](OC(=O)CCC(=O)N[C@@H](Cc3ccccc3)C(=O)N[C@@H](Cc3ccccc3)C(=O)N[C@@H](CCCNC(=N)N)C(=O)CCl)C[C@H]3OC[C@@]3(OC(C)=O)[C@H]2[C@H](OC(=O)c2ccccc2)[C@]2(O)C[C@H](OC(=O)[C@H](O)[C@@H](NC(=O)c3ccccc3)c3ccccc3)C(C)=C1C2(C)C | 130 nM | Dose-dependent effect | – | inactive | –
